Common to all, as to assay type: functional
Assay [1] has as its system HeLa. The assay is described as follows: Minimum cytotoxic concentration against vaccinia virus in aneuploid (Hela) human cells. The gist of the method: (§1)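 Uninfected confluent monolayers (rabbit kidney, HeLa, Vero or E6SM) were incubated with compound for the same time as the antiviral assay. The value is the lowest concentration (µg/mL) that causes a microscopically detectable change in normal cell morphology.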

Assay [2] is filed under the species Homo sapiens. The assay is described as follows: Minimum cytotoxic concentration in diploid (E6SM) human cell culture. The gist of the method:
as §1

The species named for assay [3] is Oryctolagus cuniculus. Nature of the assay: Antiviral activity in primary rabbit kidney cell cultures against Herpes simplex virus type 2 Strain 196.
The species named for assay [4] is Oryctolagus cuniculus. The assay is described as follows: Antiviral activity in primary rabbit kidney cell cultures against Herpes simplex virus type 2 Strain Lyons.
Assay [5] is filed under the species Oryctolagus cuniculus. The assay is described as follows: Antiviral activity in primary rabbit kidney cell cultures against vesicular stomatitis virus.
For assay [6], the species on record is Homo sapiens. The assay is described as follows: Inhibitory effect on proliferation of Human B-Lymphoblast (Raji). To be noted: read-out: ID50 (the source's name).
The species named for assay [7] is Oryctolagus cuniculus. The assay is described as follows: Antiviral activity in primary rabbit kidney cell cultures against Herpes Simplex virus type 1 (TK-strain B2006).
Assay [8] is filed under the species Oryctolagus cuniculus. The assay is described as follows: Minimum cytotoxic concentration against herpes simplex virus in primary rabbit kidney cell cultures. In outline:
as §1

For assay [9], the species on record is Oryctolagus cuniculus. Nature of the assay: Antiviral activity in primary rabbit kidney cell cultures against Herpes Simplex virus type 1 (Fstrain).
Assay [10] deals with Vero. The assay is described as follows: Minimum inhibitory concentration against vaccinia virus in vero cells of African green monkey kidney. To be noted: Chlorocebus sabaeus.
The species entered for assay [11] is Oryctolagus cuniculus. Nature of the assay: Antiviral activity in primary rabbit kidney cell cultures against vaccinia virus.
The subject of assay [12] is HeLa. The assay is described as follows: Minimum inhibitory concentration against vaccinia virus in aneuploid (Hela) human cells.
In a further assay the test system is FM3A. The assay is described as follows: Inhibitory effect on proliferation of Murine mammary Carcinoma (FM3A). The note with it: Mus musculus, read-out: ID50 (the source's name).
For assay [13], the species on record is Oryctolagus cuniculus. The assay is described as follows: Antiviral activity in primary rabbit kidney cell cultures against Herpes simplex virus type 2 Strain G.
The species entered for assay [14] is Oryctolagus cuniculus. Nature of the assay: Antiviral activity in primary rabbit kidney cell cultures against Herpes Simplex virus type 1 (KOS strain).
Assay [15] in a line: Inhibitory effect on proliferation of Human T-Lymphoblast (Molt/4F) cells. To be noted: read-out: ID50 (the source's name).
Assay [16] is filed under the species Oryctolagus cuniculus. The assay is described as follows: Antiviral activity in primary rabbit kidney cell cultures against Herpes Simplex virus type 1 (TK-strain VMW I837).
Assay [17] relates to Vero. The assay is described as follows: Minimum cytotoxic concentration in vero cells of African green monkey kidney. The note with it: Chlorocebus sabaeus. The gist of the method: as §1
Assay [18] is filed under the species Homo sapiens. Nature of the assay: Minimum inhibitory concentration against vaccinia virus in diploid (E6SM) human cell culture.
The species named for assay [19] is Oryctolagus cuniculus. Nature of the assay: Antiviral activity in primary rabbit kidney cell cultures against Herpes Simplex virus type 1 (McIntyre strain).
The next assay relates to L1210. Nature of the assay: Inhibitory effect on Proliferation of Murine Leukemia (L1210). The note with it: Mus musculus, read-out: ID50 (the source's name).

≈ marks a conversion by molar mass, not a printed value. A value given as a limit tells only on which side of the number the result lay.

Regarding `Nc1ncnc2c1ncn2[C@@H]1O[C@H](COP(=O)([O-])OC[C@H]2O[C@H](n3cnc4c(N)ncnc43)[C@@H](O)[C@@H]2O)[C@@H](O)[C@@H]1O.[Na+]`, the MCC was greater than 400 µg/mL in the assay with HeLa [1], no less than 400 µg/mL in the assay filed under Homo sapiens [2], greater than 400 µg/mL in the assay listed under Oryctolagus cuniculus [8] and greater than 400 µg/mL with Vero [17]. The MIC is 100 µg/mL in the assay listed under Oryctolagus cuniculus [3]; 20 µg/mL in the assay listed under Oryctolagus cuniculus [4]; greater than 400 µg/mL in the assay filed under Oryctolagus cuniculus [5]; 300 µg/mL in the assay filed under Oryctolagus cuniculus [7]; 70 µg/mL in the assay filed under Oryctolagus cuniculus [9]; 70 µg/mL in the assay on Vero [10]. Also, the MIC in the assay filed under Oryctolagus cuniculus [11] came out at 7 µg/mL; against HeLa [12], 200 µg/mL; in the assay listed under Oryctolagus cuniculus [13] it was 70 µg/mL; in the assay filed under Oryctolagus cuniculus [14] it was 70 µg/mL; in the assay listed under Oryctolagus cuniculus [16], 150 µg/mL; in the assay listed under Homo sapiens [18], 20 µg/mL. The MIC in the assay filed under Oryctolagus cuniculus [19] came out at 70 µg/mL. Further, the IC50 in the assay filed under Homo sapiens [6] is greater than 100 µg/mL; in the assay on FM3A it was 86.6 µg/mL; in assay [15], 43 µg/mL; in the assay on L1210, greater than 100 µg/mL.

`Nc1ncnc2c1ncn2[C@@H]1O[C@H](CO)[C@@H](OP(=O)([O-])O[C@H]2[C@H](O)[C@H](n3cnc4c(N)ncnc43)O[C@@H]2CO)[C@@H]1O.[Na+]`: the MCC was no less than 400 µg/mL in the assay on HeLa [1], greater than 400 µg/mL in the assay filed under Homo sapiens [2], greater than 400 µg/mL in the assay listed under Oryctolagus cuniculus [8] and no less than 400 µg/mL in the assay with Vero [17]. Moreover, the MIC in the assay listed under Oryctolagus cuniculus [3], in the assay filed under Oryctolagus cuniculus [4], in the assay filed under Oryctolagus cuniculus [5], in the assay listed under Oryctolagus cuniculus [7], in the assay filed under Oryctolagus cuniculus [9] and in the assay on Vero [10] was greater than 400 µg/mL throughout. The MIC in the assay listed under Oryctolagus cuniculus [11] was 300 µg/mL; in the assay with HeLa [12] it was greater than 400 µg/mL; in the assay listed under Oryctolagus cuniculus [13] it was greater than 400 µg/mL; in the assay listed under Oryctolagus cuniculus [14], greater than 400 µg/mL; in the assay listed under Oryctolagus cuniculus [16], greater than 400 µg/mL; in the assay filed under Homo sapiens [18], greater than 400 µg/mL. This molecule yielded an MIC in the assay listed under Oryctolagus cuniculus [19] greater than 400 µg/mL. The IC50 (in the assay listed under Homo sapiens [6]; with FM3A; in assay [15]; in the assay on L1210) was greater than 100 µg/mL throughout.

Regarding `Nc1ncnc2c1ncn2C1O[C@H](CO)[C@@H](OP(=O)([O-])OC[C@H]2OC(n3cnc4c(N)ncnc43)[C@H](O)[C@H]2O)[C@@H]1O.[Na+]` (stereo partly specified), the MCC is 100 µg/mL in the assay with HeLa [1], no less than 400 µg/mL in the assay listed under Homo sapiens [2], 100 µg/mL in the assay listed under Oryctolagus cuniculus [8] and greater than 40 µg/mL in the assay on Vero [17]. Also, the MIC in the assay filed under Oryctolagus cuniculus [3] is 20 µg/mL; in the assay listed under Oryctolagus cuniculus [4], 2 µg/mL; in the assay listed under Oryctolagus cuniculus [5], greater than 40 µg/mL; in the assay listed under Oryctolagus cuniculus [7], 20 µg/mL; in the assay listed under Oryctolagus cuniculus [9], 10 µg/mL; with Vero [10] it was 20 µg/mL. For the same molecule, the MIC was determined as 2 µg/mL in the assay listed under Oryctolagus cuniculus [11]; 20 µg/mL against HeLa [12]; 7 µg/mL in the assay filed under Oryctolagus cuniculus [13]; 20 µg/mL in the assay listed under Oryctolagus cuniculus [14]; 20 µg/mL in the assay filed under Oryctolagus cuniculus [16]; 10 µg/mL in the assay listed under Homo sapiens [18]. For the same molecule, the MIC in the assay listed under Oryctolagus cuniculus [19] is 7 µg/mL. The IC50 in the assay filed under Homo sapiens [6] was 32.3 µg/mL; with FM3A it was 20.4 µg/mL; in assay [15], 23.3 µg/mL; in the assay on L1210 it was 10 µg/mL.

As to `Nc1ncnc2c1ncn2C1O[C@H](CO)C(OP(=O)([O-])OC[C@H]2OC(n3cnc4c(N)ncnc43)[C@@H](O)[C@@H]2O)[C@@H]1O.[Na+]` (stereo partly specified), the MCC with HeLa [1] was no less than 200 µg/mL; in the assay listed under Homo sapiens [2], greater than 400 µg/mL; in the assay filed under Oryctolagus cuniculus [8], greater than 200 µg/mL; in the assay with Vero [17], greater than 400 µg/mL. In addition, the MIC was 7 µg/mL in the assay filed under Oryctolagus cuniculus [3]; 2 µg/mL in the assay filed under Oryctolagus cuniculus [4]; greater than 100 µg/mL in the assay filed under Oryctolagus cuniculus [5]; 20 µg/mL in the assay filed under Oryctolagus cuniculus [7]; 10 µg/mL in the assay filed under Oryctolagus cuniculus [9]; 20 µg/mL in the assay with Vero [10]. In addition, the MIC in the assay filed under Oryctolagus cuniculus [11] is 0.2 µg/mL; against HeLa [12], 20 µg/mL; in the assay listed under Oryctolagus cuniculus [13], 7 µg/mL; in the assay filed under Oryctolagus cuniculus [14] it was 20 µg/mL; in the assay listed under Oryctolagus cuniculus [16], 20 µg/mL; in the assay listed under Homo sapiens [18], 2 µg/mL. In the assay filed under Oryctolagus cuniculus [19], the MIC is 10 µg/mL. The IC50 in the assay listed under Homo sapiens [6] stood at 30 µg/mL; in the assay with FM3A, 22.4 µg/mL; in [15] it was 13.6 µg/mL; in the assay with L1210 it was 22.2 µg/mL.

Regarding `Nc1ncnc2c1ncn2[C@@H]1O[C@H](COP(=O)(O)O)[C@@H](O)[C@@H]1O` [VIDARABINE PHOSPHATE], the MCC in the assay on HeLa [1] was no less than 400 µg/mL; in the assay filed under Homo sapiens [2], no less than 400 µg/mL; in the assay filed under Oryctolagus cuniculus [8] it was greater than 100 µg/mL; in the assay on Vero [17], no less than 200 µg/mL. For the same molecule, the MIC was 20 µg/mL in the assay listed under Oryctolagus cuniculus [3]; 2 µg/mL in the assay filed under Oryctolagus cuniculus [4]; greater than 400 µg/mL in the assay listed under Oryctolagus cuniculus [5]; 20 µg/mL in the assay listed under Oryctolagus cuniculus [7]; 7 µg/mL in the assay filed under Oryctolagus cuniculus [9]; 20 µg/mL against Vero [10]. The MIC turned out to be 0.2 µg/mL in the assay listed under Oryctolagus cuniculus [11]; 20 µg/mL in the assay with HeLa [12]; 7 µg/mL in the assay filed under Oryctolagus cuniculus [13]; 20 µg/mL in the assay listed under Oryctolagus cuniculus [14]; 20 µg/mL in the assay filed under Oryctolagus cuniculus [16]; 7 µg/mL in the assay listed under Homo sapiens [18]. The molecule also gave an MIC in the assay listed under Oryctolagus cuniculus [19] of 10 µg/mL. Besides, the IC50 in the assay listed under Homo sapiens [6] came out at 32.6 µg/mL; in the assay on FM3A, 23.9 µg/mL; in assay [15] it was 18.5 µg/mL; in the assay on L1210 it was 24.2 µg/mL.

Consider `Nc1ncnc2c1ncn2[C@@H]1O[C@H](CO)[C@@H](O)[C@@H]1O` [VIDARABINE], for which the MCC in the assay on HeLa [1] was greater than 200 µg/mL; in the assay listed under Homo sapiens [2], greater than 400 µg/mL; in the assay listed under Oryctolagus cuniculus [8] it was greater than 100 µg/mL; with Vero [17], no less than 400 µg/mL. Besides, the MIC turned out to be 20 µg/mL (≈ 74.8 µM) in the assay filed under Oryctolagus cuniculus [3]; 7 µg/mL (≈ 26.2 µM) in the assay listed under Oryctolagus cuniculus [4]; 20 µg/mL (≈ 74.8 µM) in the assay filed under Oryctolagus cuniculus [5]; 20 µg/mL (≈ 74.8 µM) in the assay listed under Oryctolagus cuniculus [7]; 7 µg/mL (≈ 26.2 µM) in the assay filed under Oryctolagus cuniculus [9]; 70 µg/mL (≈ 262 µM) against Vero [10]. Also, the MIC was 2 µg/mL (≈ 7.48 µM) in the assay listed under Oryctolagus cuniculus [11]; 20 µg/mL (≈ 74.8 µM) against HeLa [12]; 7 µg/mL (≈ 26.2 µM) in the assay listed under Oryctolagus cuniculus [13]; 20 µg/mL (≈ 74.8 µM) in the assay listed under Oryctolagus cuniculus [14]; 20 µg/mL (≈ 74.8 µM) in the assay filed under Oryctolagus cuniculus [16]; 7 µg/mL (≈ 26.2 µM) in the assay filed under Homo sapiens [18]. The molecule further gave an MIC in the assay filed under Oryctolagus cuniculus [19] of 10 µg/mL (≈ 37.4 µM). Further, the IC50 in the assay filed under Homo sapiens [6] was 25.9 µg/mL (≈ 96.9 µM); with FM3A, 21.1 µg/mL (≈ 79 µM); in assay [15] it was 16.7 µg/mL (≈ 62.5 µM); in the assay on L1210, 21 µg/mL (≈ 78.6 µM).

These data come from ChEMBL document CHEMBL1124280, “Synthesis and biological evaluation of isomeric dinucleoside monophosphates and monomethylphosphonates of 9-beta-D-arabinofuranosyladenine and related analogues” (1988).
